From PubChem BioAssay AID652186 (Vanderbilt Specialized Chemistry Center, 2013)
Calls of active or inactive are those of the source. The rule behind the calls is not given here.

Biological target: Metabotropic glutamate receptor 8 (Rattus norvegicus) (UniProt P70579)
Experiment: mGlu8 modulation of glutamate calcium response, selectivity assay for mGlu5 silent allosteric modulator project, cell-based, rat, HEK293A, Galpha15, Fluo4 calcium (AID 652186)
Conditions: HEK293A rmGlu8+Galpha15, glutamate CRC
Method in brief: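 Schedule: dye loading 60 min at 37°C, compound 20 s, glutamate 80 s / System: HEK293 cells expressing rat mGlu8 plus Galpha15 / Medium: HBSS, HEPES and probenecid buffer, pH 7.4 / Detection: Fluo4 calcium fluorescence / Dosing: compound at 10 µM, 1% DMSO / Probe or stimulus: glutamate, 9 concentrations, 10 nM–1 mM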

Sequence of Metabotropic glutamate receptor 8 (Rattus norvegicus) (P70579 whole entry, looked up): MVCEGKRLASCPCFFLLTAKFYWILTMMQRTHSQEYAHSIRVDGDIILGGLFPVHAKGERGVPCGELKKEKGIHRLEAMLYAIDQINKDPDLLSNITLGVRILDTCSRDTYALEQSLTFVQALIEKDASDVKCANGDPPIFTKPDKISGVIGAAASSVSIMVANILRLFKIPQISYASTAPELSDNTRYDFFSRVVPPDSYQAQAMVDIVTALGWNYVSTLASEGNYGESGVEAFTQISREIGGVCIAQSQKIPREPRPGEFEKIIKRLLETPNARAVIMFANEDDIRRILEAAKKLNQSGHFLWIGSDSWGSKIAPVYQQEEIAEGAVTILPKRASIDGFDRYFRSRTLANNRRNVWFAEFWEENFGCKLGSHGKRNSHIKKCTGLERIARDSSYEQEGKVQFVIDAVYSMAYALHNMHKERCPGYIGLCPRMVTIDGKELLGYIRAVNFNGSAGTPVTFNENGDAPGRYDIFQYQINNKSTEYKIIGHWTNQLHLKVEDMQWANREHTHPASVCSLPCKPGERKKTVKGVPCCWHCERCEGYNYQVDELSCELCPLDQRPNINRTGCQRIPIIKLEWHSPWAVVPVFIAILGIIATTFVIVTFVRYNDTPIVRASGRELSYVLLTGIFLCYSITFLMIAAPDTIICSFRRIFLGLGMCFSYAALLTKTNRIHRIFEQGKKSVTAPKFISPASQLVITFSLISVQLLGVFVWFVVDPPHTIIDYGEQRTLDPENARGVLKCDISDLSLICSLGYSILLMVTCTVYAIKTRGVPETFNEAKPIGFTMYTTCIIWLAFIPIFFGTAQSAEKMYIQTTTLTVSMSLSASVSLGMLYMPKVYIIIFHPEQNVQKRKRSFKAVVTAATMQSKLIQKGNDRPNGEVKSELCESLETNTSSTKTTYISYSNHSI

O=C(c1ccc(C#Cc2cccc(F)c2)cn1)N1CC2CC2C1 (stereo unspecified)
glutamate EC50 in presence of 10 uM compound (vehicle ~3 uM): inactive
